Assay results published in ChEMBL document CHEMBL4689842, “EUbOPEN Chemogenomics Library wave 1” (2021).

Columns and labels:
U2OS = test: Multiplex assay against U2OS; assay type: toxicity, cell-based; conditions: human
In short: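 Cells stained live at seeding with Hoechst33342, BioTracker Green Microtubule Cytoskeleton Dye, MitoTracker Red and Annexin V Alexa Fluor 680 were imaged on a CQ1 microscope at 37°C and 5% CO2 after compound addition. Their classification by CellPathfinder machine-learning gating ran from Hoechst high-intensity objects versus normal cells, to healthy, pyknosed or fragmented nuclei among normal cells, to mitotic or apoptotic among pyknosed cells. Tubulin, mitochondrial-mass and membrane-permeability phenotypes are per cents of healthy-nucleus cells.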

HEK-293T = test: Incucyte cell viability with HEK293T; assay type: toxicity, cell-based; conditions: human, 10 µM, compound concentration 10 uM; note: filed as whole numbers so only -1 and 0 and 1 occur
[1] = 12 h, 1 µM, compound concentration 1 uM, replicate 1
[2] = 12 h, 1 µM, compound concentration 1 uM, replicate 2
[3] = 12 h, 10 µM, compound concentration 10 uM, replicate 1
[4] = 12 h, 10 µM, compound concentration 10 uM, replicate 2
[5] = 24 h, 1 µM, compound concentration 1 uM, replicate 1
[6] = 24 h, 1 µM, compound concentration 1 uM, replicate 2
[7] = 24 h, 10 µM, compound concentration 10 uM, replicate 1
[8] = 24 h, 10 µM, compound concentration 10 uM, replicate 2
[9] = 6 h, replicate number 1, timepoint 6 hours
[10] = 12 h, replicate number 1, timepoint 12 hours
[11] = 18 h, replicate number 1, timepoint 18 hours
[12] = 24 h, replicate number 1, timepoint 24 hours

COc1cc2c(Nc3ccc(NC(=O)c4ccccc4)cc3)ncnc2cc1OCCCN1CCOCC1
Population Apoptotic (%) (U2OS; [1]): 18% | Population Fragmented Nuclei (%) (U2OS; [1]): 8% | Population Healthy Nuclei (%) (U2OS; [1]): 77% | Population Hoechst High Intensity Objects (%) (U2OS; [1]): 1% | Population Membrane Permeable-Phenotype (%) (U2OS; [1]): 63% | Population Mitochondria Different-Phenotype (%) (U2OS; [1]): 24% | Population Mitotic Cells (%) (U2OS; [1]): 81% | Population Normal (%) (U2OS; [1]): 98% | Population Pyknosed Nuclei (%) (U2OS; [1]): 13% | Population Tubulin-Different-Phenotype (%) (U2OS; [1]): 99% | Total Cell Count (U2OS; [1]): 121 | Population Apoptotic (%) (U2OS; [2]): 0% | Population Fragmented Nuclei (%) (U2OS; [2]): 20% | Population Healthy Nuclei (%) (U2OS; [2]): 74% | Population Hoechst High Intensity Objects (%) (U2OS; [2]): 12% | Population Membrane Permeable-Phenotype (%) (U2OS; [2]): 67% | Population Mitochondria Different-Phenotype (%) (U2OS; [2]): 14% | Population Mitotic Cells (%) (U2OS; [2]): 100% | Population Normal (%) (U2OS; [2]): 87% | Population Pyknosed Nuclei (%) (U2OS; [2]): 5% | Population Tubulin-Different-Phenotype (%) (U2OS; [2]): 92% | Total Cell Count (U2OS; [2]): 97 | Population Apoptotic (%) (U2OS; [3]): 44% | Population Fragmented Nuclei (%) (U2OS; [3]): 5% | Population Healthy Nuclei (%) (U2OS; [3]): 86% | Population Hoechst High Intensity Objects (%) (U2OS; [3]): 3% | Population Membrane Permeable-Phenotype (%) (U2OS; [3]): 10% | Population Mitochondria Different-Phenotype (%) (U2OS; [3]): 24% | Population Mitotic Cells (%) (U2OS; [3]): 55% | Population Normal (%) (U2OS; [3]): 96% | Population Pyknosed Nuclei (%) (U2OS; [3]): 7% | Total Cell Count (U2OS; [3]): 215 | Population Apoptotic (%) (U2OS; [4]): 0% | Population Fragmented Nuclei (%) (U2OS; [4]): 10% | Population Healthy Nuclei (%) (U2OS; [4]): 87% | Population Hoechst High Intensity Objects (%) (U2OS; [4]): 11% | Population Membrane Permeable-Phenotype (%) (U2OS; [4]): 13% | Population Mitochondria Different-Phenotype (%) (U2OS; [4]): 38% | Population Mitotic Cells (%) (U2OS; [4]): 100% | Population Normal (%) (U2OS; [4]): 88% | Population Pyknosed Nuclei (%) (U2OS; [4]): 2% | Population Tubulin-Different-Phenotype (%) (U2OS; [4]): 14% | Total Cell Count (U2OS; [4]): 115 | Population Apoptotic (%) (U2OS; [5]): 19% | Population Fragmented Nuclei (%) (U2OS; [5]): 16% | Population Healthy Nuclei (%) (U2OS; [5]): 63% | Population Hoechst High Intensity Objects (%) (U2OS; [5]): 2% | Population Membrane Permeable-Phenotype (%) (U2OS; [5]): 48% | Population Mitochondria Different-Phenotype (%) (U2OS; [5]): 39% | Population Mitotic Cells (%) (U2OS; [5]): 80% | Population Normal (%) (U2OS; [5]): 97% | Population Pyknosed Nuclei (%) (U2OS; [5]): 19% | Population Tubulin-Different-Phenotype (%) (U2OS; [5]): 98% | Total Cell Count (U2OS; [5]): 129 | Population Apoptotic (%) (U2OS; [6]): 26% | Population Fragmented Nuclei (%) (U2OS; [6]): 24% | Population Healthy Nuclei (%) (U2OS; [6]): 61% | Population Hoechst High Intensity Objects (%) (U2OS; [6]): 7% | Population Membrane Permeable-Phenotype (%) (U2OS; [6]): 44% | Population Mitochondria Different-Phenotype (%) (U2OS; [6]): 43% | Population Mitotic Cells (%) (U2OS; [6]): 73% | Population Normal (%) (U2OS; [6]): 92% | Population Pyknosed Nuclei (%) (U2OS; [6]): 14% | Population Tubulin-Different-Phenotype (%) (U2OS; [6]): 95% | Total Cell Count (U2OS; [6]): 108 | Population Apoptotic (%) (U2OS; [7]): 18% | Population Fragmented Nuclei (%) (U2OS; [7]): 7% | Population Healthy Nuclei (%) (U2OS; [7]): 83% | Population Hoechst High Intensity Objects (%) (U2OS; [7]): 8% | Population Membrane Permeable-Phenotype (%) (U2OS; [7]): 13% | Population Mitochondria Different-Phenotype (%) (U2OS; [7]): 37% | Population Mitotic Cells (%) (U2OS; [7]): 81% | Population Normal (%) (U2OS; [7]): 91% | Population Pyknosed Nuclei (%) (U2OS; [7]): 9% | Population Tubulin-Different-Phenotype (%) (U2OS; [7]): 18% | Total Cell Count (U2OS; [7]): 237 | Population Apoptotic (%) (U2OS; [8]): 25% | Population Fragmented Nuclei (%) (U2OS; [8]): 14% | Population Healthy Nuclei (%) (U2OS; [8]): 77% | Population Hoechst High Intensity Objects (%) (U2OS; [8]): 10% | Population Membrane Permeable-Phenotype (%) (U2OS; [8]): 14% | Population Mitochondria Different-Phenotype (%) (U2OS; [8]): 25% | Population Mitotic Cells (%) (U2OS; [8]): 75% | Population Normal (%) (U2OS; [8]): 89% | Population Pyknosed Nuclei (%) (U2OS; [8]): 8% | Population Tubulin-Different-Phenotype (%) (U2OS; [8]): 22% | Total Cell Count (U2OS; [8]): 115 | Growth Rate (HEK-293T; [9]): 0 | Growth Rate (HEK-293T; [10]): 0 | Growth Rate (HEK-293T; [11]): 0 | Growth Rate (HEK-293T; [12]): 0

c1ccc2oc(-c3csc(C4CCN(Cc5nc6ncccc6[nH]5)CC4)n3)cc2c1
Population Apoptotic (%) (U2OS; [1]): 8% | Population Fragmented Nuclei (%) (U2OS; [1]): 2% | Population Healthy Nuclei (%) (U2OS; [1]): 90% | Population Hoechst High Intensity Objects (%) (U2OS; [1]): 3% | Population Membrane Permeable-Phenotype (%) (U2OS; [1]): 12% | Population Mitochondria Different-Phenotype (%) (U2OS; [1]): 15% | Population Mitotic Cells (%) (U2OS; [1]): 91% | Population Normal (%) (U2OS; [1]): 96% | Population Pyknosed Nuclei (%) (U2OS; [1]): 6% | Population Tubulin-Different-Phenotype (%) (U2OS; [1]): 10% | Total Cell Count (U2OS; [1]): 182 | Population Apoptotic (%) (U2OS; [2]): 25% | Population Fragmented Nuclei (%) (U2OS; [2]): 8% | Population Healthy Nuclei (%) (U2OS; [2]): 85% | Population Hoechst High Intensity Objects (%) (U2OS; [2]): 7% | Population Membrane Permeable-Phenotype (%) (U2OS; [2]): 8% | Population Mitochondria Different-Phenotype (%) (U2OS; [2]): 27% | Population Mitotic Cells (%) (U2OS; [2]): 75% | Population Normal (%) (U2OS; [2]): 92% | Population Tubulin-Different-Phenotype (%) (U2OS; [2]): 15% | Total Cell Count (U2OS; [2]): 141 | Population Apoptotic (%) (U2OS; [3]): 42% | Population Fragmented Nuclei (%) (U2OS; [3]): 4% | Population Healthy Nuclei (%) (U2OS; [3]): 91% | Population Hoechst High Intensity Objects (%) (U2OS; [3]): 3% | Population Membrane Permeable-Phenotype (%) (U2OS; [3]): 9% | Population Mitochondria Different-Phenotype (%) (U2OS; [3]): 25% | Population Mitotic Cells (%) (U2OS; [3]): 57% | Population Normal (%) (U2OS; [3]): 96% | Population Pyknosed Nuclei (%) (U2OS; [3]): 3% | Population Tubulin-Different-Phenotype (%) (U2OS; [3]): 29% | Total Cell Count (U2OS; [3]): 205 | Population Apoptotic (%) (U2OS; [4]): 25% | Population Fragmented Nuclei (%) (U2OS; [4]): 7% | Population Healthy Nuclei (%) (U2OS; [4]): 88% | Population Hoechst High Intensity Objects (%) (U2OS; [4]): 15% | Population Membrane Permeable-Phenotype (%) (U2OS; [4]): 18% | Population Mitochondria Different-Phenotype (%) (U2OS; [4]): 34% | Population Mitotic Cells (%) (U2OS; [4]): 75% | Population Normal (%) (U2OS; [4]): 84% | Population Pyknosed Nuclei (%) (U2OS; [4]): 4% | Population Tubulin-Different-Phenotype (%) (U2OS; [4]): 34% | Total Cell Count (U2OS; [4]): 114 | Population Apoptotic (%) (U2OS; [5]): 40% | Population Fragmented Nuclei (%) (U2OS; [5]): 2% | Population Healthy Nuclei (%) (U2OS; [5]): 90% | Population Hoechst High Intensity Objects (%) (U2OS; [5]): 2% | Population Membrane Permeable-Phenotype (%) (U2OS; [5]): 7% | Population Mitochondria Different-Phenotype (%) (U2OS; [5]): 16% | Population Mitotic Cells (%) (U2OS; [5]): 60% | Population Normal (%) (U2OS; [5]): 97% | Population Tubulin-Different-Phenotype (%) (U2OS; [5]): 19% | Total Cell Count (U2OS; [5]): 223 | Population Apoptotic (%) (U2OS; [6]): 25% | Population Fragmented Nuclei (%) (U2OS; [6]): 4% | Population Healthy Nuclei (%) (U2OS; [6]): 88% | Population Hoechst High Intensity Objects (%) (U2OS; [6]): 3% | Population Membrane Permeable-Phenotype (%) (U2OS; [6]): 9% | Population Mitochondria Different-Phenotype (%) (U2OS; [6]): 24% | Population Mitotic Cells (%) (U2OS; [6]): 75% | Population Normal (%) (U2OS; [6]): 96% | Population Pyknosed Nuclei (%) (U2OS; [6]): 6% | Population Tubulin-Different-Phenotype (%) (U2OS; [6]): 22% | Total Cell Count (U2OS; [6]): 181 | Population Apoptotic (%) (U2OS; [7]): 45% | Population Fragmented Nuclei (%) (U2OS; [7]): 5% | Population Healthy Nuclei (%) (U2OS; [7]): 90% | Population Hoechst High Intensity Objects (%) (U2OS; [7]): 1% | Population Membrane Permeable-Phenotype (%) (U2OS; [7]): 5% | Population Mitochondria Different-Phenotype (%) (U2OS; [7]): 14% | Population Mitotic Cells (%) (U2OS; [7]): 54% | Population Normal (%) (U2OS; [7]): 98% | Population Pyknosed Nuclei (%) (U2OS; [7]): 3% | Total Cell Count (U2OS; [7]): 282 | Population Apoptotic (%) (U2OS; [8]): 0% | Population Fragmented Nuclei (%) (U2OS; [8]): 4% | Population Healthy Nuclei (%) (U2OS; [8]): 91% | Population Hoechst High Intensity Objects (%) (U2OS; [8]): 9% | Population Membrane Permeable-Phenotype (%) (U2OS; [8]): 11% | Population Mitochondria Different-Phenotype (%) (U2OS; [8]): 33% | Population Mitotic Cells (%) (U2OS; [8]): 100% | Population Normal (%) (U2OS; [8]): 90% | Population Pyknosed Nuclei (%) (U2OS; [8]): 4% | Population Tubulin-Different-Phenotype (%) (U2OS; [8]): 33% | Total Cell Count (U2OS; [8]): 137 | Growth Rate (HEK-293T; [9]): 0 | Growth Rate (HEK-293T; [10]): 0 | Growth Rate (HEK-293T; [11]): 0 | Growth Rate (HEK-293T; [12]): 0
